{
  "source": "ChEMBL document CHEMBL1156462",
  "about": "“Seco-pregnane steroids target the subgenomic RNA of alphavirus-like RNA viruses” (Proc Natl Acad Sci U S A, 2007)",
  "key": {"[1]": {"tested_on": "Tobacco mosaic virus", "experiment": "Inhibition of TMV U1 replication in tobacco BY2 protoplast at 50 nM by local lesion assay using Chenopodium quinoa leaves", "type": "functional, organism-based", "outline": "(§1)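 TMV premixed with compound at a range of concentrations used to inoculate tobacco BY-2 protoplasts; virus multiplication then assayed by counting local lesions on the local lesion host Chenopodium quinoa.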"}, "[2]": {"tested_on": "Tobacco mosaic virus", "experiment": "Inhibition of TMV U1 replication in tobacco BY2 protoplast by local lesion assay using Chenopodium quinoa leaves", "type": "functional, organism-based", "outline": "as §1"}, "[3]": {"tested_on": "Tobacco mosaic virus", "experiment": "Decrease in TMV U1 coat protein level in TMV infected tobacco BY2 protoplast at 50 nM by Western blot analysis", "type": "functional, organism-based", "outline": "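BY-2 protoplasts (5 ml, 1.5 × 10⁶/ml) infected with TMV pretreated with compound; total protein extracted and coat protein detected by Western blot.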"}, "[4]": {"tested_on": "Tobacco mosaic virus", "experiment": "Reduction of coat protein level in TMV U1 infected tobacco BY2 protoplast by ELISA", "type": "functional, organism-based", "outline": "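BY-2 protoplasts inoculated with TMV pretreated with a range of compound concentrations; coat protein measured by ELISA, three repeats per concentration, mean ± SD.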"}, "[5]": {"tested_on": "Tobacco mosaic virus", "experiment": "Inhibition of coat protein sgRNA accumulation in TMV U1 infected Nicotiana tabacum cv K326 plant leaves at 50 nM by Northern blot", "type": "functional, organism-based", "outline": "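N. tabacum cv. K326 leaves inoculated with TMV with or without 50 nM compound; inoculated and upper uninoculated leaves collected at 5 dpi. TRIzol total RNA probed with CP gene sequence by Northern blot, 28S rRNA as loading control.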"}, "[6]": {"tested_on": "Sindbis virus", "experiment": "Antiviral activity against Sindbis virus XJ160 in BHK21 cells assessed as reduction of virus-induced cytopathic effect after 24 hrs", "type": "functional, organism-based", "conditions": "BHK-21", "outline": "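SINV XJ-160 (2 × 10⁵ pfu/ml, thrice plaque-purified) treated with compound for 15 min, adsorbed 1 h to BHK-21 cells at MOI 0.01 in quadruplicate; washed, fresh DMEM with 5% FBS added, cells kept at 37°C, 5% CO₂. Cytopathic morphology scored by light microscopy at 24 hpi.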"}, "[7]": {"experiment": "Growth inhibition of hamster BHK21 cells at 100 nM after 48 hrs", "type": "cell-based, Mesocricetus auratus", "conditions": "bhk-21, 48 h, 0.1 µM", "outline": "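BHK-21 cells mock-infected and incubated with 100 nM compound for 48 h; cell morphology and growth examined by light microscopy.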"}, "[8]": {"experiment": "Cytotoxicity against hamster BHK21 cells", "type": "cell-based, Mesocricetus auratus, BHK-21"}, "[9]": {"experiment": "Selectivity index, ratio of CC50 for hamster BHK21 cells to EC50 for Sindbis virus XJ160", "type": "toxicity, cell-based, BHK-21", "conditions": "read-out: Ratio CC50/EC50", "outline": "(§2)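 SINV XJ-160 at 2 × 10⁵ pfu/ml was premixed with compound for 15 min. It was then adsorbed 1 h to BHK-21 cells, MOI 0.01, in quadruplicate. Cells were washed and kept in DMEM/5% FBS at 37°C. CC50 was 50% inhibition of uninfected BHK-21 proliferation. Index = CC50/EC50.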"}, "[10]": {"tested_on": "Sindbis virus", "experiment": "Reduction of mortality rate in Sindbis virus-infected newborn BALB/c mouse assessed as long term survivors at 5 mg/kg", "type": "functional", "outline": "(§3)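 Newborn BALB/c mice, 2–3 days old, ≈2 g, were inoculated intracerebrally with 20 μl medium holding 100 × LD50 SINV. Compound (20 μl, 5, 50 or 100 mg/kg BW) was mixed into the inoculum. There were 11 mice per group, counted at 3–7 days. Virus-alone and compound-alone controls were included.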"}, "[11]": {"tested_on": "Sindbis virus", "experiment": "Reduction of Sindbis virus infection-induced mortality rate in newborn BALB/c mouse assessed as long term survivors at 100 mg/kg", "type": "functional", "outline": "as §3"}, "[12]": {"tested_on": "Sindbis virus", "experiment": "Reduction of Sindbis virus infection-induced mortality rate in newborn BALB/c mouse assessed as survivors at 100 mg/kg administered 1 hr before infection after 7 days", "type": "functional", "outline": "(§4)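 Newborn BALB/c mice, 2–3 days old, ≈2 g, received 20 μl compound at 100 mg/kg BW 1 or 4 h before intracerebral inoculation with 20 μl containing 100 × LD50 SINV. There were 11 mice per group, with survivors counted at 3, 4, 5, 6 and 7 days.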"}, "[13]": {"tested_on": "Sindbis virus", "experiment": "Reduction of Sindbis virus infection-induced mortality rate in newborn BALB/c mouse assessed as survivors at 100 mg/kg administered 4 hrs before infection after 7 days", "type": "functional", "outline": "as §4"}, "[14]": {"tested_on": "Sindbis virus", "experiment": "Reduction of Sindbis virus infection-induced mortality rate in newborn BALB/c mouse assessed as mouse survival at 100 mg/kg administered 1 hr before viral infection", "type": "functional, organism-based", "set-up": "dose 100 mg/kg", "outline": "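Newborn BALB/c mice (2–3 days old, ≈2 g), 11 per group, given 20 μl compound at 100 mg/kg BW 1 or 4 h before intracerebral inoculation with 20 μl medium containing 100 × LD₅₀ SINV. Survivors counted at 3, 4, 5, 6 and 7 days after inoculation.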"}, "[15]": {"tested_on": "Sindbis virus", "experiment": "Antiviral activity against Sindbis virus in BHK21 cells assessed as inhibition of virus-induced cytopathogenicity", "type": "functional, organism-based", "conditions": "BHK-21"}, "[16]": {"tested_on": "Eastern equine encephalitis virus", "experiment": "Antiviral activity against Eastern equine encephalitis virus in BHK21 cells assessed as inhibition of virus-induced cytopathogenicity", "type": "functional, organism-based", "conditions": "BHK-21"}, "[17]": {"tested_on": "Getah virus", "experiment": "Antiviral activity against Getah virus in BHK21 cells assessed as inhibition of virus-induced cytopathogenicity", "type": "functional, organism-based", "conditions": "BHK-21", "outline": "(§5)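 Cells seeded at 2 × 10⁵ per well 24 h before use (BHK-21 for GETV, H9 for HIV, CIK for Reovirus, 983A for adenovirus, Veto for measles virus). Infected at a dose giving 100% cytopathic effect at 3 dpi; virus premixed with compound at final 100, 50, 10, 3, 2, 1.5, 1, 0 nM. Infected and uninfected untreated controls on each plate.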"}, "[18]": {"tested_on": "Japanese encephalitis virus", "experiment": "Antiviral activity against Japanese encephalitis virus in C6 cells assessed as inhibition of virus-induced cytopathogenicity", "type": "functional, organism-based"}, "[19]": {"tested_on": "Measles morbillivirus", "experiment": "Antiviral activity against measles virus in Veto cells assessed as inhibition of virus-induced cytopathogenicity", "type": "functional, organism-based", "outline": "as §5"}, "[20]": {"tested_on": "Reovirus sp.", "experiment": "Antiviral activity against Reovirus in CIK cells assessed as inhibition of virus-induced cytopathogenicity", "type": "functional, organism-based", "outline": "as §5"}, "[21]": {"tested_on": "Human immunodeficiency virus", "experiment": "Antiviral activity against HIV in human H9 cells assessed as inhibition of virus-induced cytopathogenicity", "type": "functional, organism-based", "conditions": "Human immunodeficiency virus 1, H9", "outline": "as §5"}, "[22]": {"experiment": "Selectivity index, ratio of CC50 for BHK21 cells to EC50 for Sindbis virus", "type": "toxicity, cell-based, BHK-21", "conditions": "hamster, read-out: Ratio CC50/EC50", "outline": "as §2"}, "[23]": {"tested_on": "Tobacco mosaic virus", "experiment": "Inhibition of TMV U1 multiplication in tobacco BY2 protoplast at 10 nM assessed as inhibition of local lesions on Chenopodium quinoa leaves by local lesion assay after 3 days postinfection", "type": "functional", "conditions": "U1, 72 h", "outline": "as §1"}, "[24]": {"tested_on": "Tobacco mosaic virus", "experiment": "Inhibition of TMV U1 multiplication in tobacco BY2 protoplast at 30 nM assessed as inhibition of local lesions on Chenopodium quinoa leaves by local lesion assay after 3 days postinfection", "type": "functional", "conditions": "U1, 72 h", "outline": "as §1"}, "[25]": {"tested_on": "Tobacco mosaic virus", "experiment": "Inhibition of TMV U1 multiplication in tobacco BY2 protoplast at 40 nM assessed as inhibition of local lesions on Chenopodium quinoa leaves by local lesion assay after 3 days postinfection", "type": "functional", "conditions": "U1, 72 h", "outline": "as §1"}, "[26]": {"tested_on": "Tobacco mosaic virus", "experiment": "Inhibition of TMV U1 multiplication in tobacco BY2 protoplast at 10 nM assessed as local lesion size on Chenopodium quinoa leaves by local lesion assay", "type": "functional"}, "[27]": {"tested_on": "Tobacco mosaic virus", "experiment": "Inhibition of TMV U1 multiplication in tobacco BY2 protoplast at 20 nM assessed as local lesion size on Chenopodium quinoa leaves by local lesion assay", "type": "functional"}, "[28]": {"tested_on": "Tobacco mosaic virus", "experiment": "Inhibition of TMV U1 multiplication in tobacco BY2 protoplast at 40 nM assessed as local lesion size on Chenopodium quinoa leaves by local lesion assay", "type": "functional"}, "[29]": {"tested_on": "Tobacco mosaic virus", "experiment": "Inhibition of TMV U1 multiplication in tobacco BY2 protoplast at 50 nM assessed as local lesion size on Chenopodium quinoa leaves by local lesion assay", "type": "functional"}},
  "note": "Calls of active or inactive are those of the source. The calls are words filed in the database; no cut-off is given here.",
  "data": [
    {"smiles": "CO[C@@H]1C[C@H](O[C@H]2CC[C@@]3(C)C(=CC[C@H]4C(=O)OC5CO[C@]6(C)OC=C(CC[C@@H]43)[C@H]56)C2)O[C@H](C)[C@H]1O[C@H]1C[C@H](O)[C@H](O[C@@H]2C[C@@H](OC)[C@H](O[C@@H]3O[C@H](CO)[C@@H](O[C@@H]4O[C@H](CO)[C@@H](O)[C@H](O)[C@H]4O)[C@H](O)[C@H]3O)[C@@H](C)O2)[C@@H](C)O1", "note": "(some centres undefined) [PANICULATUMOSIDE C]", "values": [
      {"measurement": "Activity", "setting": "[1]", "result": "Active"},
      {"measurement": "IC50", "setting": "[2]", "result": 25, "unit": "nM"},
      {"measurement": "Activity", "setting": "[3]", "result": "Active"},
      {"measurement": "Activity", "setting": "[4]", "result": "Dose-dependent effect"},
      {"measurement": "Activity", "setting": "[5]", "result": "Active"},
      {"measurement": "Activity", "setting": "[6]", "result": "Dose-dependent effect"},
      {"measurement": "Activity", "setting": "[7]", "result": "Non-toxic"},
      {"measurement": "CC50", "setting": "[8]", "result": 16500, "unit": "nM"},
      {"measurement": "selectivity ratio", "setting": "[9]", "result": 11000},
      {"measurement": "Activity", "setting": "[10]", "result": 18, "unit": "%"},
      {"measurement": "Activity", "setting": "[11]", "result": 100, "unit": "%"},
      {"measurement": "Activity", "setting": "[12]", "result": 100, "unit": "%"},
      {"measurement": "Activity", "setting": "[13]", "result": 30, "unit": "%"},
      {"measurement": "Activity", "setting": "[14]", "result": "Toxic"},
      {"measurement": "EC50", "setting": "[15]", "result": 1.5, "unit": "nM"},
      {"measurement": "EC50", "setting": "[16]", "result": 2, "unit": "nM"},
      {"measurement": "EC50", "setting": "[17]", "result": 1, "unit": "nM"},
      {"measurement": "EC50", "setting": "[18]", "result": "> 25000", "unit": "nM"},
      {"measurement": "EC50", "setting": "[19]", "result": "> 25000", "unit": "nM"},
      {"measurement": "EC50", "setting": "[20]", "result": "> 25000", "unit": "nM"},
      {"measurement": "EC50", "setting": "[21]", "result": "> 25000", "unit": "nM"},
      {"measurement": "selectivity ratio", "setting": "[22]", "result": 11000},
      {"measurement": "inhibition at 0.01 µM", "setting": "[23]", "result": 19, "unit": "%"},
      {"measurement": "inhibition at 0.03 µM", "setting": "[24]", "result": 72, "unit": "%"},
      {"measurement": "inhibition at 0.04 µM", "setting": "[25]", "result": 93, "unit": "%"},
      {"measurement": "Activity", "setting": "[26]", "result": 2.4, "unit": "mm"},
      {"measurement": "Activity", "setting": "[27]", "result": 1.6, "unit": "mm"},
      {"measurement": "Activity", "setting": "[28]", "result": 1, "unit": "mm"},
      {"measurement": "Activity", "setting": "[29]", "result": 0, "unit": "mm"}
    ]}
  ]
}
